Calls of active or inactive are those of the source. The rule behind the calls is not given here.

Nine molecules from ChEMBL document CHEMBL1800063, “Isolation and structural elucidation of proline-containing cyclopentapeptides from an endolichenic Xylaria sp” (2011) can be followed below.

Experiment [1] deals with Candida albicans. Nature of the experiment: Antifungal activity against Candida albicans SC5314 at 100 ug/mL after 16 hrs by CLSI M-27A broth microdilution method in presence of 0.004 ug/mL ketoconazole relative to compound alone. The class given is functional, organism-based. On the technique in general: Dilution methods test growth across graded concentrations, often in twofold steps.

The subject of experiment [2] is Candida albicans. Nature of the experiment: Antifungal activity against Candida albicans SC5314 at 100 ug/mL after 16 hrs by broth microdilution method. Format: functional, organism-based. A digest of the protocol:
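Candida albicans SC5314 broth microdilution adapted from CLSI M-27A. Overnight culture suspended in RPMI 1640 at 1 × 10^4 cfu/mL. 2 μL of sample plus 80 μL of suspension per well, incubated at 35 °C for 16 h. Ketoconazole was the positive control. Growth was read as optical density against blank-control wells to give the MIC.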

Experiment [3] deals with Candida albicans. Nature of the experiment: Antifungal activity against Candida albicans SC5314 at 6.25 ug/mL after 16 hrs by broth microdilution method in presence of 0.004 ug/mL ketoconazole relative to compound alone. The class given is functional.
In experiment [4] the test system is Candida albicans. Description: Antifungal activity against Candida albicans SC5314 at 1 ug/mL after 16 hrs by broth microdilution method in presence of 0.004 ug/mL ketoconazole relative to compound alone. Format: functional.

With `CO[C@@H]1C=C2C3CC[C@H](C(C)/C=C/C(C)C(C)C)[C@@]3(C)CC[C@@H]2[C@@]2(C)CC[C@H](O)C[C@]12O` (some centres not stated), the result with Candida albicans [1] and with Candida albicans [2] was inactive.
On to `CC(C)C(C)/C=C/[C@@H](C)[C@H]1CCC2=C3C=CC4=CC(=O)CC[C@]4(C)[C@H]3CC[C@@]21C` (some centres not stated), for which the outcome with Candida albicans [1] and in the experiment on Candida albicans [2] was inactive.
Turning to `CC[C@@H](C)[C@H]1NC(=O)[C@H](C(C)C)NC(=O)[C@H](Cc2ccccc2)N(C)C(=O)[C@@H]2CCCN2C(=O)[C@H](CC(C)C)NC1=O`, the “fractional inhibitory concentration index (FICI)” value with Candida albicans [3] is on record as <0.3125. For the same molecule, the result in the experiment with Candida albicans [2] was inactive.
With `CC(C)[C@@H](C)/C=C/[C@@H](C)[C@H]1CC[C@H]2C3=C[C@@H](O)[C@@]4(O)C[C@@H](O)CC[C@]4(C)[C@H]3CC[C@]12C`, the outcome with Candida albicans [1] and in the experiment with Candida albicans [2] was inactive.
Take `CC(C)[C@@H](C)/C=C/[C@@H](C)[C@H]1CC[C@@H]2[C@]1(C)CCC1[C@]23C=CC2(CC(O)CC[C@]12C)OO3` (some centres not stated): the outcome with Candida albicans [1] and in the experiment with Candida albicans [2] was inactive.
`CC(C)[C@@H]1OC(=O)[C@@H](Cc2ccccc2)N(C)C(=O)[C@H](C(C)C)OC(=O)[C@@H](Cc2ccccc2)N(C)C(=O)[C@H](C(C)C)OC(=O)[C@@H](Cc2ccccc2)N(C)C1=O` [BEAUVERICIN]: the “fractional inhibitory concentration index (FICI)” value in the experiment on Candida albicans [4] is recorded as <0.375.
Turning to `CC(C)[C@@H](C)/C=C/[C@@H](C)[C@H]1CC[C@H]2C3=CC=C4C[C@@H](O)CC[C@]4(C)[C@H]3CC[C@]12C`, the result with Candida albicans [1] and with Candida albicans [2] was inactive.
On to `C[C@]1(CCO)CC[C@H]2C(=CC[C@@H]3[C@]2(C)CCC[C@@]3(C)C(=O)O)C1`, for which the outcome in the experiment with Candida albicans [1] and in the experiment with Candida albicans [2] was inactive.
As for `CC(C)[C@@H](C)/C=C/[C@@H](C)[C@H]1CC[C@H]2C3=CC(=O)C4=CC(=O)CC[C@]4(C)[C@H]3CC[C@]12C`, the outcome in the experiment on Candida albicans [1] and in the experiment on Candida albicans [2] was inactive.
